From ChEMBL document CHEMBL1145747, “Potent inhibition of NTPase/helicase of the West Nile Virus by ring-expanded ("fat") nucleoside analogues” (J Med Chem, 2003)
Converted amounts (≈) assume the structure as drawn.

What was measured:
[1] = target: T1, ATP-dependent RNA helicase SUPV3L1, mitochondrial (Homo sapiens, UniProt Q8IYB8); assay: Inhibitory activity against human Suv3 helicase using RNA as substrate
T1 sequence (Q8IYB8 whole entry): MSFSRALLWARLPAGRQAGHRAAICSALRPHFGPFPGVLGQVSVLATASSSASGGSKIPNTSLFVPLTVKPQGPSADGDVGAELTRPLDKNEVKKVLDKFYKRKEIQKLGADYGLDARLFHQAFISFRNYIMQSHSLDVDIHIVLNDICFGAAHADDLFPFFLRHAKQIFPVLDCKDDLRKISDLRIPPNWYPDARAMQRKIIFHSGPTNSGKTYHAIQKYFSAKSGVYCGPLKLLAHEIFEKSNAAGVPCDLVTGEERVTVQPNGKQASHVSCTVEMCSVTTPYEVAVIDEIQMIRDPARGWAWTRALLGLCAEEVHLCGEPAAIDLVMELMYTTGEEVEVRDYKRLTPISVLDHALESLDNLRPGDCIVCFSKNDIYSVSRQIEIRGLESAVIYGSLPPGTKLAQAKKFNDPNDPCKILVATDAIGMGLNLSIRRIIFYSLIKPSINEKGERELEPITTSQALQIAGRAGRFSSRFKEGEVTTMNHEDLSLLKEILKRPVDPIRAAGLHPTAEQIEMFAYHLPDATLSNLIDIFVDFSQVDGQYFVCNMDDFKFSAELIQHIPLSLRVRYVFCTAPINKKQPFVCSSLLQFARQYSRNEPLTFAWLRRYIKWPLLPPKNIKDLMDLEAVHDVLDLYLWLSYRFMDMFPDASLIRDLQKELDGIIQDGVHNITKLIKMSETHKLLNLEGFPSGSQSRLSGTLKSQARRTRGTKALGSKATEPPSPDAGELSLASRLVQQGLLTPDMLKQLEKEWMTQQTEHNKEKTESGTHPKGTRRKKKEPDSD
Procedure, shortened: (§1)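 Human Suv3(Δ1-159), expressed in E. coli from pQE60, 0.2 pmol per assay. Substrate: partially hybridized 32P-labelled DNA or RNA duplex (per line), 4.7 pM nucleotide base. Run with ATP at its Km of 4.2 µM in Tris/HCl pH 7.5 with MgCl2, 30 min at 30 °C. Released strand separated by TBE-PAGE and quantified by 32P counting. IC50 is 50% of control unwinding; representative of three experiments.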

[2] = tested on: West Nile virus; assay: Inhibitory activity determined against west nile virus (WNV) NTPase/helicase (NTPase/helicase Non structural protein 3) using DNA as substrate; type: functional
Procedure, shortened: (§2)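 WNV NTPase/helicase (2 pmol), purified from culture medium of virus-infected Vero E6 cells, unwinding a partially hybridized 32P 5'-labelled duplex (26-mer release strand on 40-mer template; DNA or RNA per line, 4.7 pM nucleotide base). Conditions: ATP at Km (9.5 µM), 20 mM Tris/HCl pH 7.5, 2 mM MgCl2, 30 min at 30 °C. Released strand resolved on TBE-PAGE and its radioactivity counted. IC50 is 50% of compound-free unwinding; representative of three independent experiments.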

[3] = target: T1, ATP-dependent RNA helicase SUPV3L1, mitochondrial; assay: Inhibitory activity determined against human Suv3 helicase using DNA as substrate; procedure, shortened: as §1
[4] = tested on: West Nile virus; assay: Inhibitory activity determined against west nile virus (WNV) NTPase/helicase (NTPase/helicase Non structural protein 3) using RNA as substrate; type: functional; procedure, shortened: as §2
[5] = tested on: West Nile virus; assay: Inhibitory activity against west nile virus (WNV) NTPase/helicase (NTPase/helicase Non structural protein 3) using DNA as substrate; type: functional; procedure, shortened: as §2
[6] = tested on: West Nile virus; assay: Inhibitory activity against west nile virus (WNV) NTPase/helicase (NTPase/helicase Non structural protein 3) using RNA as substrate; type: functional; procedure, shortened: as §2

Structure (SMILES)	IC50 [1] [µM]	IC50 [2] [µg/mL]	IC50 [3] [µM]	IC50 [4] [µg/mL]	ED200 [5] [µg/mL]	ED200 [6] [µg/mL]
CCCCCCCCCCCCNc1nc(=O)c2c(ncn2Cc2ccc(OC)cc2)c(=O)[nH]1	> 1070	5 (≈ 10.7 µM)	> 1070	1 (≈ 2.14 µM)		
CCCCCCCCCCCCNc1nc(=O)c2c(ncn2[C@@H]2C[C@H](O)[C@@H](CO)O2)c(=O)[nH]1	324	3 (≈ 6.47 µM)	539	100 (≈ 216 µM)		
CCCCCCCCCCCCNc1nc(=O)c2c(ncn2[C@H]2C[C@H](O)[C@@H](CO)O2)c(=O)[nH]1	> 1080	3 (≈ 6.47 µM)	6.47	1.5 (≈ 3.24 µM)		
CCCCCCCCCCCCNc1nc(O)c2ncnc-2c(O)n1	> 1440	> 500	> 1440	> 500		
CCCCCCCCNc1nc(=O)c2ncn([C@@H]3O[C@H](CO)[C@@H](O)C3O)c2c(=O)[nH]1 (single isomer, unassigned)		> 300				
CCCCCCCCCCNc1nc(=O)c2ncn([C@@H]3O[C@H](CO)[C@@H](O)C3O)c2c(=O)[nH]1 (single isomer, unassigned)	1110	30 (≈ 66.4 µM)	> 1110	300 (≈ 664 µM)		
CCCCCCCCCCCCNc1nc(=O)c2ncn([C@@H]3O[C@H](CO)[C@@H](O)C3O)c2c(=O)[nH]1 (single isomer, unassigned)	313	1 (≈ 2.09 µM)	> 1040	10 (≈ 20.9 µM)		
CCCCCCCCCCCCCCNc1nc(=O)c2ncn([C@@H]3O[C@H](CO)[C@@H](O)C3O)c2c(=O)[nH]1 (single isomer, unassigned)	59.1	3 (≈ 5.91 µM)	591	> 500		
CCCCCCCCCCCCCCCCNc1nc(=O)c2ncn([C@@H]3O[C@H](CO)[C@@H](O)C3O)c2c(=O)[nH]1 (single isomer, unassigned)	56	250 (≈ 467 µM)	> 933	500 (≈ 933 µM)		
CCCCCCCCCCCCCCCCCCNc1nc(=O)c2ncn([C@@H]3O[C@H](CO)[C@@H](O)C3O)c2c(=O)[nH]1 (single isomer, unassigned)	53.2	5 (≈ 8.87 µM)	> 887	100 (≈ 177 µM)		
CCCCCCCNc1nc(=O)c2c(ncn2C2O[C@H](CO)[C@@H](O)C2O)c(=O)[nH]1 (single isomer, unassigned)		> 300				
CCCCCNc1nc(=O)c2c(ncn2C2O[C@H](CO)[C@@H](O)C2O)c(=O)[nH]1 (single isomer, unassigned)		> 300				
CCCNc1nc(=O)c2c(ncn2C2O[C@H](CO)[C@@H](O)C2O)c(=O)[nH]1 (single isomer, unassigned)		> 300				
CCNc1nc(=O)c2c(ncn2C2O[C@H](CO)[C@@H](O)C2O)c(=O)[nH]1 (single isomer, unassigned)		> 300				
CNc1nc(=O)c2c(ncn2C2O[C@H](CO)[C@@H](O)C2O)c(=O)[nH]1 (single isomer, unassigned)		> 300				
CCCCNc1nc(=O)c2c(ncn2C2O[C@H](CO)[C@@H](O)C2O)c(=O)[nH]1 (single isomer, unassigned)		> 300				
CCCCCCNc1nc(=O)c2c(ncn2C2O[C@H](CO)[C@@H](O)C2O)c(=O)[nH]1 (single isomer, unassigned)		> 300				
CN(C)c1nc(=O)c2c(ncn2C2O[C@H](CO)[C@@H](O)C2O)c(=O)[nH]1 (single isomer, unassigned)		> 300				
O=c1nc(NCCCc2ccccc2)[nH]c(=O)c2c1ncn2C1O[C@H](CO)[C@@H](O)C1O (single isomer, unassigned)		> 500				
O=c1nc(NCCc2ccccc2)[nH]c(=O)c2c1ncn2C1O[C@H](CO)[C@@H](O)C1O (single isomer, unassigned)		> 500				
O=c1nc(NCc2ccccc2)[nH]c(=O)c2c1ncn2C1O[C@H](CO)[C@@H](O)C1O (single isomer, unassigned)		> 500				
O=c1nc(Nc2ccccc2)[nH]c(=O)c2c1ncn2C1O[C@H](CO)[C@@H](O)C1O (single isomer, unassigned)	> 1290		> 1290		300	100
O=c1nc(NCCCCc2ccccc2)[nH]c(=O)c2c1ncn2C1O[C@H](CO)[C@@H](O)C1O (single isomer, unassigned)		> 500				
